Measurements taken from ChEMBL document CHEMBL1124597, “Quinones. 4. Novel eicosanoid antagonists: synthesis and pharmacological evaluation” (J Med Chem, 1989).

Columns and labels:
[1] = organism: Oryctolagus cuniculus; assay: In vitro percent inhibition against U-44,069 (10e-7 M) induced contraction of rabbit aorta at 10e-5 M concentration.; type: functional
Outline: (§1)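 Rabbit aortic strips (2-3 mm × 3 cm) in Krebs-Henseleit, 37 °C, 95% O2/5% CO2, 2 g resting tension, isometric recording. Drugs (final 10⁻⁵ to 10⁻⁸ M, 0.01% DMSO) added 10 min before U-44069 (2-6 nM, about 50% of the 30 mM KCl contraction). Percent inhibition, or concentration reducing contraction by 50%; duplicate means.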

[2] = organism: Oryctolagus cuniculus; assay: In vitro percent inhibition against U-44,069 (10e-7 M) induced contraction of rabbit aorta at 10e-6 M concentration; type: functional; outline: as §1
[3] = organism: Oryctolagus cuniculus; assay: In vitro concentration that reduced U-44069-induced contraction of the rabbit aorta by 50%; type: functional; outline: as §1
[4] = organism: Oryctolagus cuniculus; assay: In vitro percent inhibition against U-44,069 (10e-7 M) induced contraction of rabbit aorta at 10e-7 M concentration; type: functional; outline: as §1
[5] = tested on: Cavia porcellus; assay: In vivo percentage of inhibition against U-46619 -induced bronchoconstriction in guinea pig at a concentration of 5 mg/kg after 1 hour of oral administration.; type: functional
Outline: (§2)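 Urethane-anesthetized (1.5 g/kg ip) guinea pigs given gallamine (1 mg/kg iv); bronchoconstriction measured by Konzett-Rössler overflow. Challenge was U-46619, LTD4 or PAF at 10 μg/kg iv, or IgG1-mediated in animals sensitized ip with egg albumin (1 mg/kg)/FCA and used 3 weeks later. Drug given orally in 5% gum arabic 1 h before challenge; n = 8. ID50 = dose giving 50% inhibition.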

[6] = tested on: Cavia porcellus; assay: In vivo percentage of inhibition against LTD -induced bronchoconstriction in guinea pig at a concentration of 20 mg/kg after 1 hour of oral administration; type: functional; outline: as §2
[7] = organism: Oryctolagus cuniculus; assay: In vitro concentration that reduced U-44069-induced contraction of the rabbit aorta; type: functional; settings: read-out: pA2 (converted); outline: as §1
[8] = organism: Cavia porcellus; assay: In vitro concentration that reduced U-44069-induced aggregation of guinea pig platelets by 50%; type: functional
Outline: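 PRP from conscious male guinea pigs, blood taken by cardiac puncture into 3.15% citrate (1:9); platelets adjusted to 450 000/μL. PRP preincubated 2 min at 37 °C, then incubated 2 min with U-44069 at a concentration giving submaximal aggregation. IC50 = antagonist concentration reducing aggregation by 50%.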

[9] = organism: Cavia porcellus; assay: In vitro concentration that reduced U-46619-induced contraction of guinea pig lung; settings: read-out: pA2 (converted)
[10] = tested on: Cavia porcellus; assay: In vivo percentage of inhibition against LTD -induced bronchoconstriction in guinea pig at a concentration of 5 mg/kg after 1 hour of oral administration; type: functional; outline: as §2
[11] = tested on: Cavia porcellus; assay: In vivo percentage of inhibition against U-46619-induced bronchoconstriction in guinea pig at a concentration of 20 mg/kg when after 1 hour of oral administration; type: functional; outline: as §2

Row | SMILES | Inhibition [1] | Inhibition [2] | other results
1 | CC1=C(C)C(=O)C(C(CCOc2cccc(C(=O)O)c2)c2ccccc2)=C(C)C1=O (stereo not given) | 2% |  | 
2 | CC1=C(C)C(=O)C(C(CCCC#CC(=O)O)c2ccccc2)=C(C)C1=O (stereo not given) | 72% |  | 
3 | CC1=C(C)C(=O)C(C(CCCCC(C)(C)C(=O)O)c2ccccc2)=C(C)C1=O (stereo not given) | 12% |  | 
4 | COC1=C(OC)C(=O)C(C(CCCCCC(=O)O)c2ccc(F)cc2)=C(C)C1=O (stereo not given) | 99% | 0% | IC50 [3]: 3200 nM
5 | CC1=C(C)C(=O)C(C(CCCCCC(=O)O)c2ccc(Br)cc2)=C(C)C1=O (stereo not given) | 94% | 36% | IC50 [3]: 1700 nM
6 | CC1=C(C(CCCCCC(=O)O)c2ccccc2)C(=O)c2ccccc2C1=O (stereo not given) | 100% | 99% | IC50 [3]: 240 nM; Inhibition [4]: 20%
7 | CC1=C(C)C(=O)C(C(CCCCCC(=O)NC(C)c2ccccc2)c2ccccc2)=C(C)C1=O (stereo not given) | 33% |  | 
8 | CC1=C(C)C(=O)C(C(CCCCCCCCC(=O)O)c2ccccc2)=C(C)C1=O (stereo not given) | 41% |  | 
9 | CC1=C(C)C(=O)C(C(CCCCCCO)c2ccccc2)=C(C)C1=O (stereo not given) | 0% |  | 
10 | CC1=C(C)C(=O)C(C(CCCCCc2nnn[nH]2)c2ccccc2)=C(C)C1=O (stereo not given) | 2% |  | 
11 | CC1=C(C(CCCCCC(=O)O)c2ccc(F)cc2)C(=O)c2ccccc2C1=O (stereo not given) | 100% | 100% | Inhibition [4]: 78%
12 | CC1=C(C)C(=O)C([C@@H](CCCCCC(=O)O)c2ccccc2)=C(C)C1=O |  |  | inhibition in vivo at 5 mg/kg [5]: 47%; inhibition in vivo at 20 mg/kg [6]: 65%; Kb [7]: 229 nM; IC50 [8]: 13000 nM; Kb [9]: 295 nM; inhibition in vivo at 5 mg/kg [10]: 27%; inhibition in vivo at 20 mg/kg [11]: 68%
13 | CC1=C(C)C(=O)C(C(CCCCCC(=O)O)c2cccc(C(F)(F)F)c2)=C(C)C1=O (stereo not given) | 64% |  | 
14 | CC1=C(C)C(=O)C(C(CCCCCC(N)=O)c2ccccc2)=C(C)C1=O (stereo not given) | 6% |  | 
15 | COc1ccc(C(CCCCCC(=O)O)C2=C(C)C(=O)C(C)=C(C)C2=O)cc1 (stereo not given) | 100% | 3% | IC50 [3]: 3000 nM
16 | CC1=C(C)C(=O)C(C(CCCCCC(=O)O)c2ccc(C(C)C)cc2)=C(C)C1=O (stereo not given) | 4% |  | 
17 | CC1=C(C)C(=O)C(CCCCCCC(=O)O)=C(C)C1=O | 8% |  | 
18 | CC1=C(C)C(=O)C(C(CCc2cccc(C(=O)O)c2)c2ccccc2)=C(C)C1=O (stereo not given) | 89% | 0% | 
19 | CC1=C(C)C(=O)C(C(CCCCCC(=O)NC(C)C)c2ccccc2)=C(C)C1=O (stereo not given) | 8% |  | 
20 | CC1=C(C)C(=O)C(C(CCCCCCC(=O)O)c2ccccc2)=C(C)C1=O (stereo not given) | 98% | 0% | IC50 [3]: 3200 nM
